Source: ChEMBL document CHEMBL1152173, “Synthesis and in vitro evaluation of the antifungal activities of dihydropyrimidinones” (2008)
Values after ≈ are worked out from the molar mass of the structure shown. Active and inactive are the calls of the source. The calls are words filed in the database; no cut-off is given here.

How the values were obtained:
[1] = tested on: Trichoderma hamatum; experiment: Antifungal activity against Trichoderma hamatum assessed as radial growth at 3% after 24 hrs by poison food technique of Flack relative to control; format: functional
[2] = tested on: Trichoderma hamatum; experiment: Antifungal activity against Trichoderma hamatum assessed as radial growth at 7% after 72 hrs by poison food technique of Flack relative to control; format: functional
Summary of the method: (§1)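 Acetone stock added to molten sterilized PDA to final 0.5–7%, plated in 90 mm dishes with compound-free plates as control. Each plate was inoculated with a 9 mm disc from a 4-day-old culture, incubated at 25 ± 1 °C, and colony diameter measured at 24 h intervals. % inhibition = (control − treatment)/control × 100; three replicates averaged.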

[3] = tested on: Trichoderma hamatum; experiment: Antifungal activity against Trichoderma hamatum assessed as radial growth at 7% after 24 hrs by poison food technique of Flack; format: functional, organism-based
Summary of the method: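 Poisoned-food method: acetone stock mixed into molten sterilized potato dextrose agar to final 0.5, 1, 3, 5 or 7%, poured into 90 mm plates. Plates were inoculated with a 9 mm mycelial disc from a 4-day-old pure culture and incubated at 25 ± 1 °C. Colony diameter (mm) was read every 24 h; mean of three replicates.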

[4] = tested on: Trichoderma koningii; experiment: Antifungal activity against Trichoderma koningii assessed as radial growth at 0.5% after 48 hrs by poison food technique of Flack relative to control; format: functional; summary of the method: as §1
[5] = tested on: Aspergillus niger; experiment: Antifungal activity against Aspergillus niger assessed as radial growth at 0.5% after 48 hrs by poison food technique of Flack relative to control; format: functional
[6] = tested on: Aspergillus niger; experiment: Antifungal activity against Aspergillus niger; format: functional
[7] = tested on: Aspergillus niger; experiment: Antifungal activity against Aspergillus niger assessed as radial growth at 5% after 72 hrs by poison food technique of Flack relative to control; format: functional
[8] = tested on: Aspergillus niger; experiment: Antifungal activity against Aspergillus niger assessed as radial growth at 1% after 24 hrs by poison food technique of Flack relative to control; format: functional
[9] = tested on: Trichoderma hamatum; experiment: Antifungal activity against Trichoderma hamatum assessed as radial growth at 7% after 48 hrs by poison food technique of Flack relative to control; format: functional; summary of the method: as §1
[10] = tested on: Trichoderma koningii; experiment: Antifungal activity against Trichoderma koningii assessed as radial growth at 5% after 72 hrs by poison food technique of Flack relative to control; format: functional; summary of the method: as §1
[11] = tested on: Trichoderma hamatum; experiment: Antifungal activity against Trichoderma hamatum assessed as radial growth at 1% after 72 hrs by poison food technique of Flack relative to control; format: functional
[12] = tested on: Trichoderma koningii; experiment: Antifungal activity against Trichoderma koningii; format: functional
[13] = tested on: Aspergillus niger; experiment: Antifungal activity against Aspergillus niger assessed as radial growth at 1% after 72 hrs by poison food technique of Flack relative to control; format: functional
[14] = tested on: Trichoderma koningii; experiment: Antifungal activity against Trichoderma koningii assessed as radial growth at 3% after 24 hrs by poison food technique of Flack relative to control; format: functional; summary of the method: as §1
[15] = tested on: Trichoderma hamatum; experiment: Antifungal activity against Trichoderma hamatum assessed as radial growth at 1% after 24 hrs by poison food technique of Flack relative to control; format: functional
[16] = tested on: Aspergillus niger; experiment: Antifungal activity against Aspergillus niger assessed as radial growth at 7% after 24 hrs by poison food technique of Flack relative to control; format: functional
[17] = tested on: Trichoderma koningii; experiment: Antifungal activity against Trichoderma koningii assessed as radial growth at 0.5% after 24 hrs by poison food technique of Flack relative to control; format: functional; summary of the method: as §1
[18] = tested on: Trichoderma koningii; experiment: Antifungal activity against Trichoderma koningii assessed as radial growth at 7% after 24 hrs by poison food technique of Flack relative to control; format: functional; summary of the method: as §1
[19] = tested on: Trichoderma hamatum; experiment: Antifungal activity against Trichoderma hamatum assessed as radial growth at 1% after 48 hrs by poison food technique of Flack relative to control; format: functional
[20] = tested on: Aspergillus niger; experiment: Antifungal activity against Aspergillus niger assessed as radial growth at 7% after 72 hrs by poison food technique of Flack relative to control; format: functional
[21] = tested on: Trichoderma hamatum; experiment: Antifungal activity against Trichoderma hamatum assessed as radial growth at 3% after 72 hrs by poison food technique of Flack relative to control; format: functional
[22] = tested on: Aspergillus niger; experiment: Antifungal activity against Aspergillus niger assessed as radial growth at 0.5% after 24 hrs by poison food technique of Flack relative to control; format: functional
[23] = tested on: Trichoderma koningii; experiment: Antifungal activity against Trichoderma koningii assessed as radial growth at 7% after 48 hrs by poison food technique of Flack relative to control; format: functional; summary of the method: as §1
[24] = tested on: Trichoderma koningii; experiment: Antifungal activity against Trichoderma koningii assessed as radial growth at 1% after 24 hrs by poison food technique of Flack relative to control; format: functional; summary of the method: as §1
[25] = tested on: Aspergillus niger; experiment: Antifungal activity against Aspergillus niger assessed as radial growth at 3% after 72 hrs by poison food technique of Flack relative to control; format: functional
[26] = tested on: Trichoderma hamatum; experiment: Antifungal activity against Trichoderma hamatum assessed as radial growth at 7% after 24 hrs by poison food technique of Flack relative to control; format: functional; summary of the method: as §1
[27] = tested on: Aspergillus niger; experiment: Antifungal activity against Aspergillus niger assessed as radial growth at 5% after 24 hrs by poison food technique of Flack relative to control; format: functional
[28] = tested on: Trichoderma koningii; experiment: Antifungal activity against Trichoderma koningii assessed as radial growth at 7% after 72 hrs by poison food technique of Flack relative to control; format: functional; summary of the method: as §1
[29] = tested on: Aspergillus niger; experiment: Antifungal activity against Aspergillus niger assessed as radial growth at 1% after 48 hrs by poison food technique of Flack relative to control; format: functional
[30] = tested on: Trichoderma koningii; experiment: Antifungal activity against Trichoderma koningii assessed as radial growth at 3% after 48 hrs by poison food technique of Flack relative to control; format: functional; summary of the method: as §1
[31] = tested on: Trichoderma hamatum; experiment: Antifungal activity against Trichoderma hamatum assessed as radial growth at 3% after 48 hrs by poison food technique of Flack relative to control; format: functional
[32] = tested on: Trichoderma hamatum; experiment: Antifungal activity against Trichoderma hamatum assessed as radial growth at 5% after 72 hrs by poison food technique of Flack relative to control; format: functional; summary of the method: as §1
[33] = tested on: Trichoderma koningii; experiment: Antifungal activity against Trichoderma koningii assessed as radial growth at 1% after 48 hrs by poison food technique of Flack relative to control; format: functional; summary of the method: as §1
[34] = tested on: Aspergillus niger; experiment: Antifungal activity against Aspergillus niger assessed as radial growth at 3% after 48 hrs by poison food technique of Flack relative to control; format: functional
[35] = tested on: Trichoderma koningii; experiment: Antifungal activity against Trichoderma koningii assessed as radial growth at 5% after 48 hrs by poison food technique of Flack relative to control; format: functional; summary of the method: as §1
[36] = tested on: Aspergillus niger; experiment: Antifungal activity against Aspergillus niger assessed as radial growth at 0.5% after 72 hrs by poison food technique of Flack relative to control; format: functional
[37] = tested on: Trichoderma hamatum; experiment: Antifungal activity against Trichoderma hamatum assessed as radial growth at 5% after 24 hrs by poison food technique of Flack relative to control; format: functional; summary of the method: as §1
[38] = tested on: Trichoderma koningii; experiment: Antifungal activity against Trichoderma koningii assessed as radial growth at 5% after 24 hrs by poison food technique of Flack relative to control; format: functional; summary of the method: as §1
[39] = tested on: Trichoderma koningii; experiment: Antifungal activity against Trichoderma koningii assessed as radial growth at 3% after 72 hrs by poison food technique of Flack relative to control; format: functional; summary of the method: as §1
[40] = tested on: Trichoderma hamatum; experiment: Antifungal activity against Trichoderma hamatum assessed as radial growth at 0.5% after 48 hrs by poison food technique of Flack relative to control; format: functional
[41] = tested on: Trichoderma koningii; experiment: Antifungal activity against Trichoderma koningii assessed as radial growth at 1% after 72 hrs by poison food technique of Flack relative to control; format: functional; summary of the method: as §1
[42] = tested on: Aspergillus niger; experiment: Antifungal activity against Aspergillus niger assessed as radial growth at 7% after 48 hrs by poison food technique of Flack relative to control; format: functional
[43] = tested on: Aspergillus niger; experiment: Antifungal activity against Aspergillus niger assessed as radial growth at 5% after 48 hrs by poison food technique of Flack relative to control; format: functional
[44] = tested on: Trichoderma hamatum; experiment: Antifungal activity against Trichoderma hamatum assessed as radial growth at 0.5% after 72 hrs by poison food technique of Flack relative to control; format: functional

With `CCOC(=O)C1=C(C)NC(=O)NC1c1ccccc1` (stereo not drawn) the “inhibition (INH)” value [1] was 82.12%, the “inhibition (INH)” value [2] was 100% and the Activity [3] was “Active”. The “inhibition (INH)” value [4] was 18.25%, the “inhibition (INH)” value [5] was 0% and the MIC [6] was 0.025 µg/mL (≈ 0.096 µM). The “inhibition (INH)” value [7] was 73.29%, the “inhibition (INH)” value [8] was 30.55% and the “inhibition (INH)” value [9] was 100%. The “inhibition (INH)” value [10] was 91.53%, the “inhibition (INH)” value [11] was 12.34% and the MIC [12] was 0.025 µg/mL (≈ 0.096 µM). The “inhibition (INH)” value [13] was 0%, the “inhibition (INH)” value [14] was 100% and the “inhibition (INH)” value [15] was 24.96%. For the same compound, the “inhibition (INH)” value [16] was 100%, the “inhibition (INH)” value [17] was 5.66% and the “inhibition (INH)” value [18] was 100%. The “inhibition (INH)” value [19] was 21.94%, the “inhibition (INH)” value [20] was 76.7% and the “inhibition (INH)” value [21] was 63.38%. The “inhibition (INH)” value [22] was 0%, the “inhibition (INH)” value [23] was 100% and the “inhibition (INH)” value [24] was 12.09%. For the same compound, the “inhibition (INH)” value [25] was 54.34%, the “inhibition (INH)” value [26] was 100% and the “inhibition (INH)” value [27] was 84.72%. For the same compound, the “inhibition (INH)” value [28] was 95.52%, the “inhibition (INH)” value [29] was 0% and the “inhibition (INH)” value [30] was 62.31%. For the same compound, the “inhibition (INH)” value [31] was 72.02%, the “inhibition (INH)” value [32] was 93.2% and the “inhibition (INH)” value [33] was 20.63%. The “inhibition (INH)” value [34] was 52.83%, the “inhibition (INH)” value [35] was 100% and the “inhibition (INH)” value [36] was 0%. The “inhibition (INH)” value [37] was 100%, the “inhibition (INH)” value [38] was 100% and the “inhibition (INH)” value [39] was 70.18%. For the same compound, the “inhibition (INH)” value [40] was 32.99%, the “inhibition (INH)” value [41] was 10.86% and the “inhibition (INH)” value [42] was 79.36%. For the same compound, the “inhibition (INH)” value [43] was 81.17% and the “inhibition (INH)” value [44] was 2.46%.

`CCOC(=O)C1=C(C)NC(=O)NC1c1ccccc1O` (stereo not drawn) was tested, and the “inhibition (INH)” value [1] was 63.84%, the “inhibition (INH)” value [2] was 96.78% and the Activity [3] was “Active”. For the same compound, the “inhibition (INH)” value [4] was 0%, the “inhibition (INH)” value [5] was 34.75% and the MIC [6] was 0.025 µg/mL (≈ 0.0905 µM). The “inhibition (INH)” value [7] was 66.07%, the “inhibition (INH)” value [8] was 0% and the “inhibition (INH)” value [9] was 100%. The “inhibition (INH)” value [10] was 55.7%, the “inhibition (INH)” value [11] was 15.84% and the MIC [12] was 0.025 µg/mL (≈ 0.0905 µM). The “inhibition (INH)” value [13] was 16.07%, the “inhibition (INH)” value [14] was 50.72% and the “inhibition (INH)” value [15] was 21.05%. The “inhibition (INH)” value [16] was 100%, the “inhibition (INH)” value [17] was 0% and the “inhibition (INH)” value [18] was 100%. The “inhibition (INH)” value [19] was 22.44%, the “inhibition (INH)” value [20] was 92.85% and the “inhibition (INH)” value [21] was 59.1%. For the same compound, the “inhibition (INH)” value [22] was 0%, the “inhibition (INH)” value [23] was 100% and the “inhibition (INH)” value [24] was 0%. The “inhibition (INH)” value [25] was 60.71%, the “inhibition (INH)” value [26] was 100% and the “inhibition (INH)” value [27] was 40%. The “inhibition (INH)” value [28] was 97.31%, the “inhibition (INH)” value [29] was 17.75% and the “inhibition (INH)” value [30] was 38.81%. The “inhibition (INH)” value [31] was 68.75%, the “inhibition (INH)” value [32] was 95.07% and the “inhibition (INH)” value [33] was 5.2%. The “inhibition (INH)” value [34] was 64.58%, the “inhibition (INH)” value [35] was 70.83% and the “inhibition (INH)” value [36] was 33.35%. The “inhibition (INH)” value [37] was 89.47%, the “inhibition (INH)” value [38] was 79.71% and the “inhibition (INH)” value [39] was 25.16%. For the same compound, the “inhibition (INH)” value [40] was 0%, the “inhibition (INH)” value [41] was 0.67% and the “inhibition (INH)” value [42] was 100%. The “inhibition (INH)” value [43] was 65.66% and the “inhibition (INH)” value [44] was 0%.
